SMILES strings stand for the structures.

Common to all, as to details: isolated protein
The target in series [1] is T1, Albumin (Homo sapiens, UniProt P02768). The experiment in a line: Binding affinity to human serum albumin assessed as induction of protein conformational changes by synchronous fluorescence spectroscopy.
The target in series [2] is T1, Albumin. The experiment in a line: Binding affinity to human serum albumin assessed as induction of protein conformational changes by measuring reduction in intensity along with red shift in peak 1 by three-dimensional fluorescence spectroscopy. More on the design: scale not given: the % may be the effect or the level left. The gist of the method:
(§1)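 3-D fluorescence of HSA at 1.5 × 10^-6 M, alone and with ligand at a 2:1 ligand/HSA molar ratio, in Tris-HCl pH 7.4 buffer. Excitation scanned 200–480 nm in 10 nm steps, with emission recorded 220–500 nm. Changes in intensity and position of peak 1 were compared.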

The target in series [3] is T1, Albumin. The experiment in a line: Binding affinity to human serum albumin assessed as Stem-Volmer quenching constant at 300K by fluorescence spectroscopy. The format is ADME. The gist of the method:
(§2)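 Fatty-acid-free HSA, 1.5 × 10^-6 M in 0.1 M Tris-HCl pH 7.4 with 0.1 M NaCl, titrated with ligand from ethanol stock. Each addition equilibrated 5 min. Emission recorded 300–450 nm with excitation at 280 nm, at 300, 305 and 310 K. Constants taken from the linear low-concentration region of Stern-Volmer F0/F plots.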

Series [4] deals with T1, Albumin. Put plainly: Binding affinity to human serum albumin assessed as Stem-Volmer quenching constant at 305K by fluorescence spectroscopy. The format is ADME. The gist of the method: as §2
The target in series [5] is T1, Albumin. The experiment in a line: Binding affinity to human serum albumin assessed as Stem-Volmer quenching constant at 310K by fluorescence spectroscopy. The format is ADME. The gist of the method:
as §2

Series [6] addresses T1, Albumin. Put plainly: Binding affinity to human serum albumin assessed as quenching constant at 300K by fluorescence spectroscopy. The format is ADME. In a few lines: as §2
In series [7] the target is T1, Albumin. The experiment in a line: Binding affinity to human serum albumin assessed as quenching constant at 305K by fluorescence spectroscopy. The format is ADME. In a few lines:
as §2

Series [8] concerns the target T1, Albumin. The experiment in a line: Binding affinity to human serum albumin assessed as quenching constant at 310K by fluorescence spectroscopy. The format is ADME. The gist of the method: as §2
In series [9] the target is T1, Albumin. The experiment in a line: Binding affinity to human serum albumin by UV-vis spectrophotometry. The format is ADME. The gist of the method: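 UV-vis absorption titration at room temperature in a 10 mm quartz cuvette. HSA was held at 1.5 × 10^-6 M while ligand was varied 0–18 × 10^-6 M, and absorbance change at 280 nm was followed. Spectra of ligand alone at 1.5 × 10^-6 M were also recorded.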

For series [10], the target named is T1, Albumin. The experiment in a line: Binding affinity to human serum albumin assessed as binding constant at 300K by Stem-Volmer plot. The format is ADME. The gist of the method: (§3)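 Fatty-acid-free HSA, 1.5 × 10^-6 M in 0.1 M Tris-HCl pH 7.4 / 0.1 M NaCl, was titrated with ligand from ethanol stock and equilibrated 5 min per addition. Emission was read 300–450 nm (excitation 280 nm) at 300, 305 and 310 K. Binding constants came from the quenching data across these temperatures, and thermodynamic parameters from their temperature dependence.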

Series [11] deals with T1, Albumin. The experiment in a line: Binding affinity to human serum albumin assessed as binding constant at 305K by Stem-Volmer plot. The format is ADME. The gist of the method:
as §3

The target in series [12] is T1, Albumin. Put plainly: Binding affinity to human serum albumin assessed as binding constant at 310K by Stem-Volmer plot. The format is ADME. In a few lines: as §3
Series [13] concerns the target T1, Albumin. The experiment in a line: Binding affinity to human serum albumin assessed as enthalpy change at 300K by thermodynamic analysis. The format is ADME. In a few lines: as §3
Series [14] has as its target T1, Albumin. The experiment in a line: Binding affinity to human serum albumin assessed as free energy change at 300K by thermodynamic analysis.
Series [15] deals with T1, Albumin. Put plainly: Binding affinity to human serum albumin assessed as free energy change at 305K by thermodynamic analysis.
For series [16], the target named is T1, Albumin. The experiment in a line: Binding affinity to human serum albumin assessed as free energy change at 310K by thermodynamic analysis.
For series [17], the target named is T1, Albumin. Put plainly: Binding affinity to human serum albumin assessed as induction of protein conformational changes by measuring reduction in intensity along with blue shift in peak 1 by three-dimensional fluorescence spectroscopy. More on the design: scale not given: the % may be the effect or the level left. In a few lines:
as §1

T1 sequence (P02768 whole entry): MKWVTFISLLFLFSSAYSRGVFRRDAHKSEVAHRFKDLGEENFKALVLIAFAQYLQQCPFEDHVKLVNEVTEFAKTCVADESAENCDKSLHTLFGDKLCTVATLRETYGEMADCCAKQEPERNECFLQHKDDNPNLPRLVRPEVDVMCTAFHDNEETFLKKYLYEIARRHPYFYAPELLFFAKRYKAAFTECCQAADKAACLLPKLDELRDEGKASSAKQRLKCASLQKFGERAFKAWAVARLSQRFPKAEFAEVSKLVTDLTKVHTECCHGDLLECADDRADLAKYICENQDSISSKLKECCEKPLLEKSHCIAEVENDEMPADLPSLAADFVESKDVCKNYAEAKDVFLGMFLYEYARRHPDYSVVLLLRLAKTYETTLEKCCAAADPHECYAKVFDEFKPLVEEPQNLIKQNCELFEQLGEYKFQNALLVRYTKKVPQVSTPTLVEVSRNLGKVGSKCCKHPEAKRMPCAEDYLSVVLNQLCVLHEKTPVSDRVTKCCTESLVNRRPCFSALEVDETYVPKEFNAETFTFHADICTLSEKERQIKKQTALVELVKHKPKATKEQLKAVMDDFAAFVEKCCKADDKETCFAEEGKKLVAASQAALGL

For `COc1ccc(CCC(=O)c2ccc(O)cc2)c(OC)c1`, the Activity entry was “Active” on Albumin [1], 28% at Albumin [2] and “Active” on Albumin [9]. Further, the values for the KSV on Albumin [3], at Albumin [4] and on Albumin [5] were 9.85 ×10⁴ /M, 7.98 ×10⁴ /M and 6.24 ×10⁴ /M, respectively. The Kq came out at 9.85 ×10¹² /M/s at Albumin [6], 7.98 ×10¹² /M/s on Albumin [7] and 6.24 ×10¹² /M/s at Albumin [8]. The K on Albumin [10] turned out to be 12.91 ×10⁴ /M; at Albumin [11] it was 9.51 ×10⁴ /M; at Albumin [12], 8.56 ×10⁴ /M. Further, at Albumin [13], the deltaH was -7.643 kcal/mol. For the same molecule, the deltaG is -6.998 kcal/mol on Albumin [14], -6.986 kcal/mol on Albumin [15] and -6.977 kcal/mol on Albumin [16].
Regarding `COc1ccc(C(CCc2ccc(O)cc2OC)c2cc(CCC(=O)c3ccc(O)cc3)c(OC)cc2O)cc1` (configuration not stated) [COCHINCHINENIN C], the Activity entry at Albumin [1] is given as “Active”; on Albumin [17], 14%; on Albumin [9], “Active”. The KSV is 17.69 ×10⁴ /M on Albumin [3], 14.95 ×10⁴ /M at Albumin [4] and 12.15 ×10⁴ /M at Albumin [5]. Moreover, the Kq at Albumin [6] turned out to be 17.69 ×10¹² /M/s; at Albumin [7] it was 14.95 ×10¹² /M/s; on Albumin [8], 12.15 ×10¹² /M/s. The K is on record as 25.32 ×10⁴ /M on Albumin [10], 18.62 ×10⁴ /M on Albumin [11] and 12.32 ×10⁴ /M at Albumin [12]. The deltaH at Albumin [13] is -13.37 kcal/mol. Further, the deltaG at Albumin [14] was -7.431 kcal/mol; at Albumin [15], -7.33 kcal/mol; at Albumin [16], -7.232 kcal/mol.

The values above are taken from ChEMBL document CHEMBL3407398, “Comparison between loureirin A and cochinchinenin C on the interaction with human serum albumin” (Eur J Med Chem, 2015).
